{
  "source": "ChEMBL document CHEMBL1123543",
  "about": "“3,7-Diazabicyclane: a new narcotic analgesic” (J Med Chem, 1986)",
  "key": {"Mus musculus [1]": {"test_system": "Mus musculus", "assay": "Effective dose for analgetic activity on subcutaneous administration in mice using Writhing test", "format": "functional", "conditions": "sc", "outline": "(§1)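 Mouse acetic acid writhing assay. Compounds were given as methanesulfonic acid salts, dissolved in deionized water and injected subcutaneously. ED50 values and 95% confidence limits were calculated by the Litchfield–Wilcoxon method.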"}, "Opioid receptor": {"biological_target": "Opioid receptor (Rattus norvegicus, UniProt P33533+P34975+P33535)", "assay": "Concentration required to inhibit opiate receptor using radioligand [3H]- Etorphine", "format": "protein assay"}, "Mus musculus [2]": {"test_system": "Mus musculus", "assay": "Effective dose for analgetic activity on subcutaneous administration in mice using Writhing test; Inactive at 460 uM/kg", "format": "functional, organism-based", "outline": "as §1"}, "Rattus norvegicus [3]": {"test_system": "Rattus norvegicus", "assay": "Effective dose for analgetic activity on intracerebroventricular administration in rats using tail flick test; Inactive at 780 nM", "format": "functional, organism-based", "outline": "(§2)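 Rats had cannulae stereotaxically implanted in the lateral ventricle (AP 0.0, L 2.0 from bregma, 3.5 mm below dura) and recovered for 2 weeks. Methanesulfonate salts in artificial rat CSF were injected icv at 10 μL over 30 s, with doses given as total amount. CSF alone served as control. After 0.5 h of acclimation in restraint, the tail was immersed 5 cm in 55 °C water at 5, 10, 15 and 20 min. Withdrawal latency was timed with a 30 s cutoff, averaging three observations. ED50 and 95% confidence limits were derived by Litchfield–Wilcoxon.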"}, "Rattus norvegicus [4]": {"test_system": "Rattus norvegicus", "assay": "Effective dose for analgetic activity on intracerebroventricular administration in rats using tail flick test", "format": "functional", "outline": "as §2"}, "Mus musculus [5]": {"test_system": "Mus musculus", "assay": "Effective dose for analgetic activity on subcutaneous administration in mice using Writhing test; Inactive", "format": "functional, organism-based", "outline": "as §1"}, "Rattus norvegicus [6]": {"test_system": "Rattus norvegicus", "assay": "Effective dose for analgetic activity on intracerebroventricular administration in rats using tail flick test; Inactive", "format": "functional, organism-based", "outline": "as §2"}},
  "note": "Calls of active or inactive are those of the source.",
  "data": [
    {"smiles": "COC(c1cccc(O)c1)C1C2CN(C)CC1CN(C)C2", "note": "(stereo not drawn)", "values": [
      {"measurement": "ED50", "setting": "Mus musculus [1]", "result": 0.56, "unit": "µmol/kg"},
      {"measurement": "IC50", "setting": "Opioid receptor", "result": 2300, "unit": "nM"}
    ]},
    {"smiles": "CCC(=O)OC(c1ccccc1)C1C2CN(C)CC1CN(C)C2", "note": "(stereo not drawn)", "values": [
      {"measurement": "ED50", "setting": "Mus musculus [2]", "result": "inactive"},
      {"measurement": "IC50", "setting": "Opioid receptor", "result": 7600, "unit": "nM"},
      {"measurement": "ED50", "setting": "Rattus norvegicus [3]", "result": "inactive"}
    ]},
    {"smiles": "CCC(=O)OC(c1cccc(O)c1)C1C2CN(C)CC1CN(C)C2", "note": "(stereo not drawn)", "values": [
      {"measurement": "ED50", "setting": "Mus musculus [1]", "result": 0.85, "unit": "µmol/kg"},
      {"measurement": "IC50", "setting": "Opioid receptor", "result": 530, "unit": "nM"},
      {"measurement": "ED50", "setting": "Rattus norvegicus [4]", "result": 25, "unit": "nM"}
    ]},
    {"smiles": "COC(c1ccccc1)C1C2CN(C)CC1CN(C)C2", "note": "(stereo not drawn)", "values": [
      {"measurement": "ED50", "setting": "Mus musculus [5]", "result": "inactive"},
      {"measurement": "ED50", "setting": "Rattus norvegicus [6]", "result": "inactive"},
      {"measurement": "IC50", "setting": "Opioid receptor", "result": 7200, "unit": "nM"}
    ]},
    {"smiles": "CN1CC[C@]23c4c5ccc(O)c4O[C@H]2[C@@H](O)C=C[C@H]3[C@H]1C5", "note": "[MORPHINE]", "values": [
      {"measurement": "ED50", "setting": "Mus musculus [1]", "result": 3, "unit": "µmol/kg"},
      {"measurement": "ED50", "setting": "Rattus norvegicus [4]", "result": 23, "unit": "nM"}
    ]}
  ]
}
